These results are taken from ChEMBL document CHEMBL4024773, “The Magic of Crystal Structure-Based Inhibitor Optimization: Development of a Butyrylcholinesterase Inhibitor with Picomolar Affinity and in Vivo Activity” (J Med Chem, 2018).

For data set [1] the following is noted: human, hepatocytes, 2 h.
For data set [2], the target named is T1, Cholinesterase (Homo sapiens, UniProt P06276). Briefly: Competitive inhibition of recombinant human BChE using butyrylthiocholine iodide as substrate at pH 8 by stopped flow assay.
T1 sequence (P06276 whole entry): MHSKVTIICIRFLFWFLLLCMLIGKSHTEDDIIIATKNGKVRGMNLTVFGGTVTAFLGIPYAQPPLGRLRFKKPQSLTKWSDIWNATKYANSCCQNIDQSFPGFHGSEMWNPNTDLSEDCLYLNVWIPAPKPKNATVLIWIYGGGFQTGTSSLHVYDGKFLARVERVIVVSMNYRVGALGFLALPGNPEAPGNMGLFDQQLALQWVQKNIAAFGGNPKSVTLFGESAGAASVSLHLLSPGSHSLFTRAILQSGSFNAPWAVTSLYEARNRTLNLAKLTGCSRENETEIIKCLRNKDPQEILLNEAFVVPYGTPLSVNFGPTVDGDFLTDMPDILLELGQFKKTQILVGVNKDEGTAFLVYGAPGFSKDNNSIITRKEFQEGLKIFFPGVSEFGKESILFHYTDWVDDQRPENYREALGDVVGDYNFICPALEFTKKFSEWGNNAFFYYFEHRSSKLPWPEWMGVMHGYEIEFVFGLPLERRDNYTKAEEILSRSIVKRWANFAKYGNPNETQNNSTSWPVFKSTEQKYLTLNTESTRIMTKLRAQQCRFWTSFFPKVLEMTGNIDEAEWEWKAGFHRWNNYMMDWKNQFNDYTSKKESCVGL
The next data set has as its target T2, Acetylcholinesterase (Mus musculus, UniProt P21836).
T2 sequence (P21836 whole entry): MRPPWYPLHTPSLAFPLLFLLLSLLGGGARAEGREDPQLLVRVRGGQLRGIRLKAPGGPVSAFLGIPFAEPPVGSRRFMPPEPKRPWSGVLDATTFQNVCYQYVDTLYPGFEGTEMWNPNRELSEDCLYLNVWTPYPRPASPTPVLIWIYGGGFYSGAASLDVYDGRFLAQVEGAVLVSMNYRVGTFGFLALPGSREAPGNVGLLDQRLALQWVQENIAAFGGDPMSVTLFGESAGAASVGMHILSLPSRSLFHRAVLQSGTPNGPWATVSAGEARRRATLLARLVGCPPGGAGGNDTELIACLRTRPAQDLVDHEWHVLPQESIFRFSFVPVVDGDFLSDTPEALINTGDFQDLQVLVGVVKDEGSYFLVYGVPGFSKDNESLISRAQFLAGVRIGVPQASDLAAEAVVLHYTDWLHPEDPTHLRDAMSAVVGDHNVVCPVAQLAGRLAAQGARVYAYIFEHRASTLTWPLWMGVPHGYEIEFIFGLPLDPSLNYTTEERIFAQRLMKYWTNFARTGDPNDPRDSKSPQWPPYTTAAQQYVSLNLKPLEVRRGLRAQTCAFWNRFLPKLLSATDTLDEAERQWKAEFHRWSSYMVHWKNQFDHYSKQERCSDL
Briefly: Inhibition of mouse AChE using acetylthiocholine iodide as substrate preincubated for 300 secs followed by substrate addition measured for 1 min by Ellman's method. The gist of the method:
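Inhibition of murine AChE measured by the Ellman method with acetylthiocholine iodide as substrate. IC50 determined only where inhibition reached at least 50% at 10 µM. Otherwise recorded as IC50 >10 µM.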
On the technique in general: Ellman's reagent forms a yellow product with free thiols.

In data set [3] the target is T1, Cholinesterase. Briefly: Inhibition of recombinant human BChE using butyrylthiocholine iodide as substrate preincubated for 300 secs followed by substrate addition measured for 1 min by Ellman's method.
The target of data set [4] is Butyrylcholinesterase (Rattus norvegicus) (UniProt Q9JKC1). The settings on record: 300 uM.
Butyrylcholinesterase (Rattus norvegicus), sequence (Q9JKC1 as listed by the source): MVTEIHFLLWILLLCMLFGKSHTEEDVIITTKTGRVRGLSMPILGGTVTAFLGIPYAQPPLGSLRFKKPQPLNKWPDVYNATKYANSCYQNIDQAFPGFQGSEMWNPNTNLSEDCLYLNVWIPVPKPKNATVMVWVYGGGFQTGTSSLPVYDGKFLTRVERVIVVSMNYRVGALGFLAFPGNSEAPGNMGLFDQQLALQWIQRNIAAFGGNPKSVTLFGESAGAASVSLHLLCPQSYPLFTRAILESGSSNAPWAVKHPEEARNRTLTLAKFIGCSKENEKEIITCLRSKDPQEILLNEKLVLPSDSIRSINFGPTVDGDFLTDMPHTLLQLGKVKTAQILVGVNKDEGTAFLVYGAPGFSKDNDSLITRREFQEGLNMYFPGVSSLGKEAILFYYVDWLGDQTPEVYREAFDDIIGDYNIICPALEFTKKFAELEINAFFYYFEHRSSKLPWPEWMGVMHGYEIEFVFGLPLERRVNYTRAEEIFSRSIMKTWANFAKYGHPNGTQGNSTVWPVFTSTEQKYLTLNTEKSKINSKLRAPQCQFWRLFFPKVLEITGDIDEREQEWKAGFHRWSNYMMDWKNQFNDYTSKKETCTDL
Data set [5] concerns Mus musculus. Briefly: Reversal of scopolamine-induced memory loss in C57BL/6J mouse assessed as decrease in escape latency time at 10 mg/kg, ip administered 60 mins prior to test post scopolamine-challenge measured on day 7 by Morris water maze test. Format: functional, organism-based.
Data set [6] has as its system Mus musculus. Briefly: Reversal of scopolamine-induced memory impairment in C57BL/6J mouse assessed as decrease in traveled distance to reach the escape platform at 10 mg/kg, ip administered 60 mins prior to test post scopolamine challenge measured on day 7 by Morris water maze test. It counts as functional, organism-based.
Data set [7] is described as follows: Drug level in cryopreserved human hepatocytes treated with HCl salt of (+/-)-N-((1-(2,3-Dihydro-1H-inden-2-yl)piperidin-3-yl)methyl)-N-(2-(dimethylamino)ethyl)-2-naphthamide Dichloride at 1 uM after 120 mins by HPLC-MS/MS analysis. It counts as ADME, cell-based, Hepatocyte. The settings on record: 2 h. The gist of the method: (§1)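 Flurazepam, naloxone and propranolol, which are high-extraction […] references, served as positive controls.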

Data set [8] relates to Mus musculus. Nature of the data set: Toxicity in Albino Swiss CD-1 mouse assessed as motor impairment at 30 mg/kg, ip using rod revolving at 6, 18, or 24 rpm after 60 mins by rotarod test. Format: organism-based. Particulars: in vivo, 1 h. The gist of the method:
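Rotarod test in mice given 30 mg/kg intraperitoneally, the dose used in the water maze tests. Motor performance recorded at rod speeds of 6, 18 and 24 rpm.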

Data set [9] can be described thus: Apparent permeability across basolateral to apical side in human Caco2 cells at 100 uM after 20 mins by fluorescein dye based HPLC-UV analysis. Format: ADME, cell-based. Particulars: Caco-2. In short, it runs like this:
(§2)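 Caco-2 permeability (Papp) was measured bidirectionally, absorptive apical-to-basolateral and eliminatory basolateral-to-apical. The efflux ratio was calculated as Papp(B–A)/Papp(A–B).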
(Passage across Caco-2 layers is used to estimate intestinal permeability.)

Data set [10] deals with Mus musculus. Nature of the data set: Toxicity in Albino Swiss CD-1 mouse assessed as acute adverse cholinergic effects at 30 mg/kg, ip. Format: organism-based. Particulars: in vivo. In short, it runs like this: (§3)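 Mice were given 30 mg/kg intraperitoneally, the same dose used in the Morris water-maze task. Safety was assessed with a locomotor activity test monitored over time, rotarod at 6, 18 and 24 rpm, and observation for acute cholinergic adverse signs.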

Data set [11] can be described thus: in vitro. The settings on record: human, SH-SY5Y cells.
Data set [12] in a line: Apparent permeability across apical to basolateral side in human Caco2 cells at 100 uM after 20 mins by fluorescein dye based HPLC-UV analysis. Format: ADME, cell-based. Particulars: Caco-2. In short, it runs like this:
as §2

The nature of data set [13]: Drug uptake in Wistar Han rat plasma at 10 mg/kg, ip after 1 hr by LC-MS/MS analysis. Format: ADME, organism-based.
In another data set the test system is Brain. Particulars: rat, in vivo, ip, 10 mg/kg, 1 h.
A short description of data set [14]: Ratio of drug level in brain to plasma in Wistar Han rat at 10 mg/kg, ip after 1 hr by LC-MS/MS analysis. Format: ADME, organism-based. The settings on record: read-out: BPR. In short, it runs like this: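 Rats received a single intraperitoneal injection of 10 mg/kg. Brain tissue (µg/kg) and blood plasma (µg/L) concentrations were measured 1 h later and reported as mean ±SEM. The brain-to-plasma ratio was calculated from these concentrations.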

Data set [15] is described as follows: Drug metabolism in cryopreserved human hepatocytes assessed as (+/-)-N-((1-(2,3-Dihydro-1H-inden-2-yl)piperidin-3-yl)methyl)-N-(2-(methylamino)ethyl)-2-naphthamide dihydrochloride formation at 1 uM after 120 mins by HPLC-MS/MS analysis. Format: ADME, cell-based, Hepatocyte. Particulars: 2 h. In short, it runs like this:
as §1

Data set [16] in a line: Half life in cryopreserved human hepatocytes at 1 uM after 120 mins by HPLC-MS/MS analysis. It counts as ADME, cell-based, Hepatocyte. In short, it runs like this:
as §1

The nature of data set [17]: Stability of the compound in human plasma assessed as compound remaining at 1 uM after 120 mins by HPLC-MS/MS analysis. Format: ADME, cell-free. The settings on record: read-out: Stability.
The nature of data set [18]: Apparent intrinsic clearance in cryopreserved human hepatocytes assessed per million cells at 1 uM after 120 mins by HPLC-MS/MS analysis. It counts as ADME, cell-based, Hepatocyte. Particulars: 2 h. The gist of the method:
as §1

For data set [19], the system named is Mus musculus. Briefly: Toxicity in Albino Swiss CD-1 mouse assessed as reduction in locomotor activity by measuring number of light beam crossings at 30 mg/kg, ip measured at 24 to 30 mins post dose. The settings on record: in vivo. It counts as organism-based. The gist of the method:
as §3

Data set [20] in a line: Half life in human plasma at 1 uM by HPLC-MS/MS analysis. It counts as ADME, cell-free.
Data set [21] is described as follows: Protein binding in human plasma at 10 uM after 4 hrs by HPLC-MS/MS analysis. Format: ADME, cell-free. The settings on record: read-out: PPB (converted).
Data set [22] is described as follows: in vitro. Particulars: human, HepG2 cells.
In data set [23] the test system is Mus musculus. Briefly: Reversal of scopolamine-induced hyperlocomotion in C57BL/6J mouse assessed as speed of swimming at 30 mg/kg, ip administered 60 mins prior to test post scopolamine challenge measured on day 7 by Morris water maze test (reference value: 0.20 meter/s). Format: functional.
In data set [24] the target is T1, Cholinesterase. Particulars: 5 to 10 nM.
The test system of data set [25] is Mus musculus. Nature of the data set: Reversal of scopolamine-induced hyperlocomotion in C57BL/6J mouse assessed as speed of swimming at 10 mg/kg, ip administered 60 mins prior to test post scopolamine challenge measured on day 7 by Morris water maze test (reference value: 0.20 meter/s). Format: functional.
Data set [26] can be described thus: Efflux ratio of apparent permeability from basolateral to apical side over apical to basolateral side in human Caco2 cells. Particulars: Caco-2. Format: ADME, cell-based.

The source made the active and inactive calls.

For the molecule `O=c1cc(C(F)(F)F)c2ccc(O)cc2o1`, the Stability entry in data set [1] is recorded as “Unstable”.
Regarding `c1ccc2c(NCCCCCCCNc3c4c(nc5ccccc35)CCCC4)c3c(nc2c1)CCCC3`, the Ki on Cholinesterase [2] is 0.000163 µM.
For `COCCN(CC1CCN(Cc2ccccc2)CC1)C(=O)c1ccc2ccccc2c1`, the figures for the IC50 on Acetylcholinesterase and on Cholinesterase [3] were more than 10 µM and 0.702 µM, respectively.
Turning to `COCCN(CC1CCCN(Cc2ccccc2)C1)S(=O)(=O)c1ccc2ccccc2c1` (configuration not stated), the inhibition entry in [4] was “Active”. This molecule had an IC50 against Acetylcholinesterase of more than 10 µM.
`COc1cc2c(cc1OC)C(=O)C(CC1CCN(Cc3ccccc3)CC1)C2` (configuration not stated): the result in the data set with Mus musculus [5] and with Mus musculus [6] was Active.
`COCCN(CC1CCCN(Cc2ccccc2)C1)C(=O)c1ccc2ccccc2c1` (racemic): the concentration for half-maximal inhibition (IC50) against Acetylcholinesterase was more than 10 µM; at Cholinesterase [3], 0.23 µM.
In the case of `COCCN(CC1CCCN(C2Cc3ccccc3C2)C1)C(=O)c1ccc2cc(Br)ccc2c1` (racemic), the results for the IC50 at Acetylcholinesterase and at Cholinesterase [3] were more than 10 µM and 0.41 µM, respectively.
With `CNCCN(CC1CCCN(C2Cc3ccccc3C2)C1)C(=O)c1ccc2ccccc2c1.Cl.Cl` (racemic), the IC50 at Cholinesterase [3] turned out to be 0.018 µM. In addition, the Drug metabolism result in [7] was “Metabolite_Detected”.
On to `O=C(NCC1CCCN(Cc2ccccc2)C1)c1ccc2ccccc2c1` (racemic), for which the figures for the IC50 on Acetylcholinesterase and on Cholinesterase [3] were more than 10 µM and 1.44 µM, respectively.
The corresponding values for `O=C(NCC1CCCN(C2Cc3ccccc3C2)C1)c1cccc2ccccc12` (racemic) are more than 10 µM and 0.067 µM.
The corresponding values for `O=C(NCC1CCCN(Cc2nc3ccccc3s2)C1)c1ccc2ccccc2c1` (racemic) are more than 10 µM and 0.632 µM.
With `CN(C)CCN(CC1CCCN(C2Cc3ccccc3C2)C1)C(=O)c1ccc2ccccc2c1.Cl` (racemic), the Activity entry in the data set with Mus musculus [8] is reported as “Non-Toxic”; in the data set on Mus musculus [10], “Non-Toxic”; with Mus musculus [19], “Toxic”; in the data set with Mus musculus [23] it was 0.18 meter/s. Also, the Papp B→A at 20 min, 100 µM in data set [9] stood at 46.1 ×10⁻⁶ cm/s. Besides, the CC50 at 48 h in “in vitro [11]” was found to be 6.63 µM. The Papp A→B at 20 min, 100 µM in data set [12] worked out at 28 ×10⁻⁶ cm/s. Further, in data set [13], the concentration at 1 h stood at 169 ng/mL. In the data set with Brain, the Drug uptake came to 248 µg/kg. The Kp at 1 h in data set [14] was 1.47. Besides, the Drug metabolism entry in data set [15] was “Metabolite_Detected”. Moreover, the half-life at 1 µM in data set [16] and in data set [20] was more than 2 h in each case. The remaining at 2 h, 1 µM in data set [17] worked out at 76%. Moreover, the “CLH(app)” value in [18] is less than 8.2 µL/min. In data set [21], the fraction unbound at 4 h, 10 µM is 0.07. Further, the midpoint of cytotoxicity in the data set “in vitro [22]”, the CC50 at 24 h, lay at 33.9 µM.
On Acetylcholinesterase, `CN(C)CCN(CC1CCCN(C2Cc3ccccc3C2)C1)C(=O)c1ccc2ccccc2c1` (racemic) displayed an IC50 of more than 10 µM.
Consider `COCCCN(CC1CCCN(C2Cc3ccccc3C2)C1)C(=O)c1ccc2ccccc2c1` (racemic), for which the IC50 was more than 10 µM against Acetylcholinesterase and 0.0382 µM at Cholinesterase [3].
With `COCCN(CC1CCCN(C2Cc3ccccc3C2)C1)C(=O)c1ccc2ccccc2c1` (single isomer, unassigned; (+)), on Cholinesterase [24], the deltaG was -11.9 kcal/mol.
With `COc1cc2c(cc1OC)C(=O)C(CC1CCN(Cc3ccccc3)CC1)C2.Cl` (configuration not stated) [DONEPEZIL HYDROCHLORIDE], the Activity in the data set with Mus musculus [25] is on record as 0.15 meter/s.
The molecule `COc1cc2c(cc1OC)C(=O)C(CC1CCN(Cc3ccccc3)CC1)C2` (configuration not stated) [DONEPEZIL] yielded a concentration at 1 h in data set [13] of 2 to 300 ng/mL.
As to `CCN(CC)CCN1C(=O)CN=C(c2ccccc2F)c2cc(Cl)ccc21` [FLURAZEPAM], in [1], the Stability result is on record as “Unstable”.
For the molecule `COC(=O)c1ccccc1-c1c2ccc(=N)cc-2oc2cc(N)ccc12.Cl` [RHODAMINE123], the Papp B→A at 20 min, 100 µM in data set [9] worked out at 7.7 ×10⁻⁶ cm/s. The Papp A→B at 20 min, 100 µM in data set [12] is 1.1 ×10⁻⁶ cm/s. For the same molecule, the efflux ratio in data set [26] was 7.3.

A word on the Ki: it is the dissociation constant of the complex between target and ligand, obtained from inhibition or displacement. What is called IC50 is the midpoint of a concentration-inhibition curve. A word on the Papp B→A: it is the apparent permeability from the basolateral to the apical side of a cell layer. In general, CC50 refers to the concentration at which the toxic effect on the cells reaches its halfway point. A low value points to harm at low concentration. By Papp A→B is commonly meant the apparent permeability from the apical to the basolateral side of a cell layer. For orientation: half-life means the time needed for the level to fall by half in the phase considered. A word on the efflux ratio: it is the permeability from basolateral to apical divided by that in the opposite direction, in the common usage.
